Measured values as given in ChEMBL document CHEMBL5705892, “MK-2206, an allosteric Akt inhibitor, enhances antitumor efficacy by standard chemotherapeutic agents or molecular targeted drugs in vitro and in vivo” (Mol Cancer Ther, 2010).
Activity calls are given as the source filed them. The calls are words filed in the database; no cut-off is given here.

How the values were obtained:
NCI-H460 [1] = test: Synergistic antiproliferative activity against human NCI-H460 cells assessed as combination index at ED75 measured after 72 hrs in presence of camptothecin by celltiter-glo assay; type: functional
HCC70 [2] = test: Synergistic antiproliferative activity against human HCC70 cells assessed as combination index at ED75 measured after 96 hrs in presence of lapatinib by celltiter-glo assay; type: functional
SK-OV-3 [3] = test: Synergistic antiproliferative activity against human SK-OV-3 cells assessed as combination index at ED90 treated 24 hrs prior to lapatinib and measured after 72 hrs by celltiter-glo assay; type: functional; conditions: time 96 hrs
NCI-H292 = test: Antiproliferative activity against human NCI-H292 cells assessed as reduction in cell proliferation measured after 72 hrs by celltiter-glo assay; type: functional, cell-based; conditions: NCI-H292, 72 h
Procedure, shortened: (§1)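 Cells in RPMI 1640 with 10% heat-inactivated FBS at 37°C and 5% CO₂ were seeded at 2 to 3 × 10³ per well. […] Growth was read as cellular ATP by CellTiter-Glo.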

MDA-MB-468 [4] = test: Synergistic antiproliferative activity against human MDA-MB-468 cells assessed as combination index at ED90 measured after 96 hrs in presence of lapatinib by celltiter-glo assay; type: functional
NCI-H460 [5] = test: Induction of apoptosis in human NCI-H460 cells assessed as fold induction of capsase-3/7 activity measured after 24 to 48 hrs in presence of gemcitabine by caspase-glo 3/7 assay; type: functional; conditions: time 24-48 hrs
HCC70 [6] = test: Synergistic antiproliferative activity against human HCC70 cells assessed as combination index at ED50 measured after 72 hrs in presence of lapatinib by celltiter-glo assay; type: functional
Procedure, shortened: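 Cells grown in RPMI 1640 with 10% heat-inactivated FBS at 37°C, 5% CO₂. Seeded at 2 to 3 × 10³ per well; drugs added 24 h later. […] Viability read as cellular ATP by CellTiter-Glo. CI calculated by Chou–Talalay from median-effect plots at ED50, ED75 and ED90.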

A2780 [7] = test: Synergistic antiproliferative activity against human A2780 cells assessed as combination index at ED50 measured after 72 hrs in presence of doxorubicin by celltiter-glo assay; type: functional
Procedure, shortened: (§2)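 Cells were seeded at 2–3 × 10³ per well in RPMI 1640 with 10% FBS. At 24 h, MK-2206 and the partner drug were added simultaneously at constant concentration ratios spanning each agent's IC₅₀, for 72 h. Growth was read as cellular ATP by CellTiter-Glo. CI was taken from median-effect plots of each agent alone and in combination (Chou–Talalay), at ED₅₀, ED₇₅ and ED₉₀.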

[8] = Toxicity in human PC-3 cells xenografted CD1 nude mouse assessed as body weight loss at 120 mg/kg, po administered 3 times per week for 2 weeks starting 24 hrs post docetaxel treatment and measured on day 15; type: organism-based; conditions: in vivo, 360 h, time 15 day
Procedure, shortened: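 Male CD1-nude mice with s.c. PC-3 tumours (50% Matrigel/50% PBS, left flank), randomized at mean 0.2 cm³, n=5/group, treated from 25 d post-implant. Body weight monitored versus vehicle-only controls.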

NCI-H441 [9] = test: Induction of apoptosis in human NCI-H441 cells assessed as fold induction of capsase-3/7 activity measured after 24 to 48 hrs in presence of carboplatin by caspase-glo 3/7 assay; type: functional; conditions: time 24-48 hrs
NCI-H441 [10] = test: Induction of apoptosis in human NCI-H441 cells assessed as fold induction of capsase-3/7 activity measured after 24 to 48 hrs in presence of gemcitabine by caspase-glo 3/7 assay; type: functional; conditions: time 24-48 hrs
NCI-N87 = test: Synergistic antiproliferative activity against human NCI-N87 cells assessed as combination index at ED50 measured after 72 hrs in presence of lapatinib by celltiter-glo assay; type: functional
MDA-MB-468 [11] = test: Synergistic antiproliferative activity against human MDA-MB-468 cells assessed as combination index at ED50 measured after 96 hrs in presence of lapatinib by celltiter-glo assay; type: functional
HCC70 [12] = test: Synergistic antiproliferative activity against lapatinib pretreated human HCC70 cells assessed as combination index at ED90 measured after 72 hrs by celltiter-glo assay; type: functional
SK-BR-3 [13] = test: Synergistic antiproliferative activity against human SK-BR-3 cells assessed as combination index at ED50 measured after 72 hrs in presence of lapatinib by celltiter-glo assay; type: functional
NCI-H460 [14] = test: Synergistic antiproliferative activity against human NCI-H460 cells assessed as combination index at ED25 to ED90 measured after 72 hrs in presence of carboplatin by celltiter-glo assay; type: functional
NCI-H1993 = test: Synergistic antiproliferative activity against human NCI-H1993 cells assessed as combination index at ED25 to ED90 measured after 72 hrs in presence of gemcitabine by celltiter-glo assay; type: functional
[15] = Toxicity in human NCI-H460 cells xenografted CD1 nude mouse assessed as body weight loss at 120 mg/kg, po administered 3 times per week for 2 weeks measured on day 14 to 16; type: organism-based; conditions: in vivo, 336 h, time 14-16 day
Procedure, shortened: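 NCI-H460 cells in 50% Matrigel/PBS injected s.c. into flank of CD1-nude mice; randomized at mean tumour 0.2 cm³ (n = 5). MK-2206 in 30% Captisol, 120 mg/kg p.o. days 0, 2, 4, 7, 9, 11. Carboplatin 50 mg/kg i.v. in saline days 0 and 7 (from day 12 after implant), or gemcitabine 100 mg/kg i.v. in saline days 0 and 7 (from day 8). Body weight monitored.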

SK-BR-3 [16] = test: Antiproliferative activity against human SK-BR-3 cells assessed as reduction in cell proliferation measured after 72 hrs by celltiter-glo assay; type: functional, cell-based; conditions: SK-BR-3, 72 h; procedure, shortened: as §1
BT-474 = test: Synergistic antiproliferative activity against docetaxel pretreated human BT-474 cells assessed as combination index at ED75 measured after 72 hrs by celltiter-glo assay; type: functional
[17] = biological target: RAC-alpha serine/threonine-protein kinase (Homo sapiens) (UniProt P31749); test: Inhibition of AKT phosphorylation at S473 residue in human HCC70 cells at 1 umol/L measured after 3 to 24 hrs in presence of lapatinib by Western blot analysis; type: cell-based; conditions: dose 1.0 µmol/L, time 3-24 hrs
Sequence of RAC-alpha serine/threonine-protein kinase (Homo sapiens) (P31749 whole entry): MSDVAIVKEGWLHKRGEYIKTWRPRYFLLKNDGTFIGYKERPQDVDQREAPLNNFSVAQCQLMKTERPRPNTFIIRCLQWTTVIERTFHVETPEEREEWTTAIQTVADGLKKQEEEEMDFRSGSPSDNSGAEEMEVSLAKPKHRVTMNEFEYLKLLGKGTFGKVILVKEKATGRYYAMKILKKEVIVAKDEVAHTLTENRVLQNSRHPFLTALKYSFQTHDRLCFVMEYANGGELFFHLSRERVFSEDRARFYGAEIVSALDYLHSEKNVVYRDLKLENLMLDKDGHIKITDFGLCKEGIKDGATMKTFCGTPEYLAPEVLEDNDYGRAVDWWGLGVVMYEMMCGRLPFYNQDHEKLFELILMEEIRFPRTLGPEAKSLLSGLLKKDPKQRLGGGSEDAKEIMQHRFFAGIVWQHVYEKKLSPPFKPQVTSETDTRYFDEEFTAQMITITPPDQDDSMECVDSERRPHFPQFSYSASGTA
Procedure, shortened: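 HCC70 cells at ~70% confluence were exposed to 10 µmol/L lapatinib, 1 µmol/L MK-2206, or both, for 0, 3, 6, 12 or 24 h. Lysates were prepared in Triton X-100/Tris buffer (pH 7.5) with protease and phosphatase inhibitors. Immunoblots after SDS-PAGE and nitrocellulose transfer were probed for pAkt and pS6.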

SK-BR-3 [18] = test: Synergistic antiproliferative activity against human SK-BR-3 cells assessed as combination index at ED90 treated 24 hrs prior to lapatinib and measured after 72 hrs by celltiter-glo assay; type: functional; conditions: time 96 hrs
UMC-11 = test: Synergistic antiproliferative activity against human UMC-11 cells assessed as combination index at ED25 to ED90 measured after 72 hrs in presence of gemcitabine by celltiter-glo assay; type: functional
NCI-H460 [19] = test: Synergistic antiproliferative activity against human NCI-H460 cells assessed as combination index at ED90 measured after 72 hrs in presence of gemcitabine by celltiter-glo assay; type: functional
SK-OV-3 [20] = test: Antiproliferative activity against human SK-OV-3 cells assessed as reduction in cell proliferation measured after 72 hrs by celltiter-glo assay; type: functional, cell-based; conditions: SK-OV-3, 72 h; procedure, shortened: as §1
A2780 [21] = test: Synergistic antiproliferative activity against human A2780 cells assessed as combination index at ED75 measured after 72 hrs in presence of camptothecin by celltiter-glo assay; type: functional; procedure, shortened: as §2

Compound Cl.NC1(c2ccc(-c3nc4ccn5c(=O)[nH]nc5c4cc3-c3ccccc3)cc2)CCC1 has a CI75 (NCI-H460 [1]) of 0.39, a CI75 (HCC70 [2]) of 0.18 and a CI90 (SK-OV-3 [3]) of 0.18. For the same compound, the IC50 (NCI-H292) was 5.2 µM, the CI90 (MDA-MB-468 [4]) was 0.18 and the “fold change (FC)” value (NCI-H460 [5]) was 1.6. For the same compound, the CI50 (HCC70 [6]) was 0.46, the CI50 (A2780 [7]) was 0.7 and the Activity [8] was “Non-Toxic”. For the same compound, the “fold change (FC)” value (NCI-H441 [9]) was 2.3, the “fold change (FC)” value (NCI-H441 [10]) was 2.3 and the CI50 (NCI-N87) was 0.45. For the same compound, the CI50 (MDA-MB-468 [11]) was 0.18, the CI90 (HCC70 [12]) was 0.18 and the CI50 (SK-BR-3 [13]) was 0.43. The CI (NCI-H460 [14]) was 0.3, the CI (NCI-H1993) was 0.14 and the Activity [15] was “Non-Toxic”. For the same compound, the IC50 (SK-BR-3 [16]) was 0.1 µM, the CI75 (BT-474) was 0.5 and the inhibition [17] was “Active”. The CI90 (SK-BR-3 [18]) was 0.18, the CI (UMC-11) was 0.53 and the CI90 (NCI-H460 [19]) was 0.56. It also gave an IC50 (SK-OV-3 [20]) of 5.1 µM and a CI75 (A2780 [21]) of 0.4.
